Assay results as given in ChEMBL document CHEMBL4138240, “Structure-guided design, synthesis and evaluation of oxazolidinone-based inhibitors of norovirus 3CL protease” (Eur J Med Chem, 2018).

Experiments:
[1] = Inhibition of Norovirus 3CL protease using Edans-DFHLQ/GP-Dabcyl as substrate preincubated for 30 mins followed by substrate addition measured for 1 hr by FRET assay
In short: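 Protease preincubated at 37 °C for 30 min with serially diluted compound (up to 100 μM) or DMSO in assay buffer: 20 mM HEPES pH 8, 200 mM NaCl, 0.4 mM EDTA, 60% glycerol, 6 mM DTT. Substrate was then added. Fluorescence (ex 360/em 460 nm) was read for 1 h, with no-protease background subtracted. IC50 came from variable-slope dose-response fits.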

Norovirus = experiment: Antiviral activity against Norovirus replicon infected in human HG23 cells assessed as inhibition of viral RNA replication after 48 hrs by qRT-PCR method; type: functional, organism-based
In short: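 HG23 cells carrying the NV replicon, confluent or semi-confluent, were given medium with compound (up to 100 μM) or DMSO (<0.1%) for 48 h. Total RNA was then extracted and viral genome quantified by real-time qRT-PCR. EC50 was derived from curve fitting.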

[2] = Cytotoxicity against human HG23 cells after 72 hrs by crystal violet staining-based assay; type: cell-based

SMILES	IC50 [1] [µM]	EC50 (Norovirus) [µM]	CC50 at 72 h [2] [µM]	EC50 (Norovirus; Norovirus, HG23, 48 h) [µM]
CC(C)C[C@@H](C(=O)N[C@@H](C[C@@H]1CCNC1=O)C(O)S(=O)(=O)O)N1CC(Cc2cccc(Cl)c2)OC1=O (stereo in doubt; 12B)	13.2	17.5	> 100	
O=C[C@H](C[C@@H]1CCNC1=O)NC(=O)[C@H](CC1CCCCC1)N1CC(Cc2cccc(Cl)c2)OC1=O (mixture of isomers)	13.5		55.2	6.7
CC(C)C[C@@H](C(=O)N[C@H](C=O)C[C@@H]1CCNC1=O)N1CC(Cc2cccc(Cl)c2)OC1=O (stereo in doubt; 8B)	15.3	15.3	> 100	
CC(C)C[C@@H](C(=O)N[C@H](C=O)C[C@@H]1CCNC1=O)N1CC(COCc2cccc(Cl)c2)OC1=O (mixture of isomers)	8.1		> 100	14.8
CC(C)C[C@@H](C(=O)N[C@@H](C[C@@H]1CCNC1=O)C(O)S(=O)(=O)O)N1CC(Cc2cccc(Cl)c2)OC1=O (stereo in doubt; 12A)	8.2			12.3
CC(C)C[C@@H](C(=O)N[C@H](C=O)C[C@@H]1CCNC1=O)N1CC(Cc2cccc(Cl)c2)OC1=O (stereo in doubt; 8A)	7.3			11.5
CC(C)C[C@@H](C(=O)N[C@H](C=O)C[C@@H]1CCNC1=O)N1CC(COc2cccc(Cl)c2)OC1=O (mixture of isomers)	3.8		> 100	8.2
O=C1NCC[C@H]1C[C@H](NC(=O)[C@H](CC1CCCCC1)N1CC(Cc2cccc(Cl)c2)OC1=O)C(O)S(=O)(=O)O (mixture of isomers)	15.1		46.1	8.1
CC(C)C[C@@H](C(=O)N[C@@H](C[C@@H]1CCNC1=O)C(O)S(=O)(=O)O)N1CC(COCc2cccc(Cl)c2)OC1=O (mixture of isomers)	10.6		> 100	17.3
CC(C)C[C@@H](C(=O)N[C@@H](C[C@@H]1CCNC1=O)C(O)S(=O)(=O)O)N1CC(COc2cccc(Cl)c2)OC1=O (mixture of isomers)	8.5		> 100	7.6
